A selection: hits, their analogues and other compounds. The true share with any hit is near 4.9%.
STAT3 act – STAT3 signaling activation; U3A cells, IL-6 STAT3-luciferase reporter, luminescence; 100% = signal with IL-6 EC80 alone; activation (% of control), % at 5.6 µM; 190,000 tested, 0.91% active;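 active = activation above the screen-wide mean of compound activation plus 3 SD, cut at about 130% in these data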;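 note: 0% = background luminescence of wells with medium and substrate only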
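Material: STAT1-lacking human U3A cells, STAT3 luciferase reporter | Benchmarks: IL-6-only wells as 100% reference | Probe or stimulus: IL-6 (33 ng/mL) | Timing: Compound 1 h, then IL-6 6 h at 37 °C | Detection: Luminescence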
STAT3 inh-1 – STAT3 signaling inhibition. U3A cells, IL-6 STAT3-luciferase reporter, luminescence; host cell line lacks STAT1. inhibition, % at 5.5 µM. 190,000 tested, 0.89% active;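 active = inhibition above the mean inhibition across all screened compounds plus 3 SD, cut at about 44% in these data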;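 note: 0% = DMSO only wells and 100% = 100 µM nifuroxazide control wells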
NF-kB neuron act – raises NF-kB expression in human neuronal cells. NF-kB reporter expression; hits give high values. fold change at 12.5 µM. 190,000 tested, 1.6% active. AID 1239; in the data active = fold change above about 3.3
APP 5'UTR act – APP 5'UTR luciferase reporter activation; activation, % at 2 µM; SH-SY5Y APP 5'UTR luciferase reporter, luminescence; zero percent = DMSO vehicle wells; 190,000 tested, 1% active; AID 1276;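 active = activation above a set limit, based on mean plus 3 SD of controls, cut at about 140% in these data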
STAT1 blocker – inhibitors of IFN-gamma induced STAT1 signaling; NIH 3T3 STAT1-luciferase reporter, luminescence; inhibition, % at 5.5 µM; 200,000 tested, 0.35% active; AID 920;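 active = inhibition above a set limit, the mean inhibition across all tested compounds plus 3 SD, cut at about 34% in these data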;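 note: 0% = IFN-gamma with DMSO and 100% = IFN-gamma with 300 µM nifuroxazide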
STAT1 activator – STAT1 signaling activation | NIH 3T3 STAT1-luciferase reporter, IFN-gamma, luminescence; 100% = IFN-gamma alone, no compound | 200,000 tested, 2.6% active | activation (% of control), % at 5.5 µM;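 active = activation above the screen-wide mean activation plus 3 SD, cut at about 130% in these data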;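 note: raw ratio to IFN-gamma control signal so 100% means no change and 0% no light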
STAT3 inh-2 – confirmation of STAT3 signaling inhibitors | 1,200 tested, 45% active | inhibition, % at 5.7 µM | shares compounds with STAT3 inh-1 | U3A cells, IL-6 STAT3 luciferase reporter, luminescence; cell line lacks STAT1;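 active = inhibition above the hit cutoff computed for the primary STAT3 screen, cut at about 44% in these data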;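 note: 0% = IL-6 plus DMSO and 100% = IL-6 plus nifuroxazide control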
NFkB inh STAT3ct – counter-screen for STAT3 inhibitors: NF-kappaB inhibition; shares compounds with STAT3 inh-1; HEK293T NF-kB luciferase reporter, TNF-alpha induced; inhibition, % at 5.7 µM; 1,200 tested, 36% active; AID 1308;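 active = inhibition above the mean of solvent-only control wells plus 3 SD, cutoff set per campaign, cut at about 13% in these data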;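 note: 0% = TNF-alpha with DMSO and 100% = TNF-alpha with MG high control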
STAT1 inh 2 – inhibits STAT1, counter-screen to STAT3 inhibitors | 1,200 tested, 27% active | inhibition, % at 5.7 µM | shares compounds with STAT3 inh-1 | NIH 3T3 STAT1-luciferase reporter, IFN-gamma induced, luminescence;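 active = inhibition above the mean plus 3 SD of solvent-only control wells, limit set per screening run, cut at about 16% in these data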;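 note: 0% = DMSO with IFN-gamma and 100% = nifuroxazide control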
Active calls of the source: *.

Results for N#Cc1cc2c(nc1SC1CC(=O)N(c3ccccc3)C1=O)CCC2 (centres undefined) ?
STAT3 act: 48; STAT3 inh-1: 64*; NF-kB neuron act: 0.5; APP 5'UTR act: -27; STAT1 blocker: 26; STAT1 activator: 75; STAT3 inh-2: 27; NFkB inh STAT3ct: 41*; STAT1 inh 2: -41

How did CC(/C=N\NC(=O)Cn1c(C)nc2ccccc21)=C\c1ccccc1 do in these assays?
STAT3 act: 41; STAT3 inh-1: 70*; NF-kB neuron act: 0.81; APP 5'UTR act: -8; STAT1 blocker: 20; STAT1 activator: 82; STAT3 inh-2: 69*; NFkB inh STAT3ct: 15*; STAT1 inh 2: 17*

What do the screens show for `CCN(CC)c1ccc(NC(=O)COC(=O)COc2ccccc2[N+](=O)[O-])cc1`?
STAT3 act: 99; STAT3 inh-1: 1; NF-kB neuron act: 1.2; APP 5'UTR act: 14; STAT1 blocker: 4; STAT1 activator: 97

What do the screens show for `O=C(COC(=O)c1cc(-c2cccs2)nc2ccccc12)NC1CCS(=O)(=O)C1` (centres undefined)?
STAT3 act: 91; STAT3 inh-1: 20; NF-kB neuron act: 0.74; APP 5'UTR act: 6; STAT1 blocker: -9; STAT1 activator: 107

How did CCOc1ccc(NC(=O)CC2C(=O)N(c3ccccc3)C(=O)N2CCc2cccs2)cc1 (centres undefined) do in these assays?
STAT3 act: 89; STAT3 inh-1: 11; NF-kB neuron act: 1.1; APP 5'UTR act: -6; STAT1 blocker: 12; STAT1 activator: 89

How did CCOC(=O)Nc1ccc(S(=O)(=O)NC2CCCCC2)cc1 do in these assays?
STAT3 act: 91; STAT3 inh-1: 19; NF-kB neuron act: 1.2; APP 5'UTR act: -6; STAT1 blocker: 13; STAT1 activator: 88

Results for CCOC(=O)c1sc2nc(CC(=O)OC)nc(NCc3ccc(Cl)cc3)c2c1C ?
STAT3 act: 66; STAT3 inh-1: 44*; NF-kB neuron act: 0.87; APP 5'UTR act: 5; STAT1 blocker: 6; STAT1 activator: 95; STAT3 inh-2: 50*; NFkB inh STAT3ct: 12; STAT1 inh 2: 14

Results for COc1ccc(Nc2nc(N3CCCCC3)c3ccccc3n2)cc1 ?
STAT3 act: 63; STAT3 inh-1: 47*; NF-kB neuron act: 0.75; APP 5'UTR act: 9; STAT1 blocker: 19; STAT1 activator: 82; STAT3 inh-2: 49*; NFkB inh STAT3ct: 5; STAT1 inh 2: 27*

How did Cn1c(=O)oc2cc(S(=O)(=O)N3CCCC(C(=O)NC4CCCc5ccccc54)C3)ccc21 (centres undefined) do in these assays?
STAT3 act: 37; STAT3 inh-1: 81*; NF-kB neuron act: 1.4; APP 5'UTR act: -10; STAT1 blocker: 12; STAT1 activator: 89; STAT3 inh-2: 75*; NFkB inh STAT3ct: 34*; STAT1 inh 2: -6

Results for Cc1oc(-c2ccc(Cl)cc2)nc1CN1CCCC(C(=O)N2CCN(C(=O)c3ccco3)CC2)C1 (centres undefined) ?
STAT3 act: 38; STAT3 inh-1: 79*; NF-kB neuron act: 0.74; STAT1 blocker: 14; STAT1 activator: 88; STAT3 inh-2: 72*; NFkB inh STAT3ct: 26*; STAT1 inh 2: 12

What do the screens show for `CCC1CCCCN1C(=O)c1cc(COc2ccc3ncccc3c2)on1` (centres undefined)?
STAT3 act: 28; STAT3 inh-1: 85*; NF-kB neuron act: 0.82; APP 5'UTR act: -12; STAT1 blocker: 26; STAT1 activator: 75; STAT3 inh-2: 83*; NFkB inh STAT3ct: 32*; STAT1 inh 2: 21*

What do the screens show for `O=C(N/N=C/c1ccccc1)c1n[nH]c2c1CCCC2`?
STAT3 act: 58; STAT3 inh-1: 56*; NF-kB neuron act: 1; APP 5'UTR act: 105; STAT1 blocker: -5; STAT1 activator: 102; STAT3 inh-2: 15; NFkB inh STAT3ct: -7; STAT1 inh 2: -86

Results for COc1ccc(NC(=O)Cc2coc3cc(C)ccc23)cn1 ?
STAT3 act: 108; STAT3 inh-1: 0; NF-kB neuron act: 1.1; APP 5'UTR act: 8; STAT1 blocker: 7; STAT1 activator: 92

How did O=C(NCc1ccccc1)c1cccc(COc2ccccc2Cl)c1 do in these assays?
STAT3 act: 115; STAT3 inh-1: -11; NF-kB neuron act: 1.8; APP 5'UTR act: 112; STAT1 blocker: -9; STAT1 activator: 108

Results for CCc1nnc(NC(=O)CSc2nnc(CNC(=O)c3cc(OC)c(OC)c(OC)c3)o2)s1 ?
STAT3 act: 94; STAT3 inh-1: 9; NF-kB neuron act: 1.1; APP 5'UTR act: 21; STAT1 blocker: 6; STAT1 activator: 93

What do the screens show for `COc1ccc(CCNc2nc(C)nc3c2oc2ccccc23)cc1OC`?
STAT3 act: 72; STAT3 inh-1: 34; NF-kB neuron act: 0.46; APP 5'UTR act: 20; STAT1 blocker: 16; STAT1 activator: 85

What do the screens show for `Cn1c(-c2ccc3c(c2)OCO3)cnc1NCc1cccc(O)c1`?
STAT3 act: 98; STAT3 inh-1: 9; NF-kB neuron act: 1.6; APP 5'UTR act: 32; STAT1 blocker: -8; STAT1 activator: 106

Results for CCc1nc(C)cn1S(=O)(=O)c1cc(C)c(OC)c(C)c1C ?
STAT3 act: 57; STAT3 inh-1: 54*; NF-kB neuron act: 0.89; APP 5'UTR act: 20; STAT1 blocker: 21; STAT1 activator: 81; STAT3 inh-2: 45*; NFkB inh STAT3ct: 10; STAT1 inh 2: 17*

What do the screens show for `CN(C)S(=O)(=O)c1ccc(C(=O)Nc2nc(-c3cc4ccccc4o3)cs2)cc1`?
STAT3 act: 58; STAT3 inh-1: 53*; NF-kB neuron act: 1.4; APP 5'UTR act: 58; STAT1 blocker: 15; STAT1 activator: 86; STAT3 inh-2: 76*; NFkB inh STAT3ct: 20*; STAT1 inh 2: 16*

Results for COc1cc(C(=O)NCC(=O)OCCN2C(=O)c3ccccc3C2=O)cc(OC)c1OC ?
STAT3 act: 100; STAT3 inh-1: 9; NF-kB neuron act: 1.4; APP 5'UTR act: -4; STAT1 blocker: -4; STAT1 activator: 102

How did Cc1ncsc1CCC(=O)N1CCCC(C(=O)c2ccc3c(c2)OCO3)C1 (centres undefined) do in these assays?
STAT3 act: 98; STAT3 inh-1: 6; NF-kB neuron act: 1.3; APP 5'UTR act: 32; STAT1 blocker: -11; STAT1 activator: 108
